Assay results as given in ChEMBL document CHEMBL1123724, “A novel synthesis of colchicide and analogues from thiocolchicine and congeners: reevaluation of colchicide as a potential antitumor agent” (1987).

Legend:
[1] = tested on: Mus musculus; assay: In vivo antitumor activity against P388 mouse leukemia and minimum affective dose (MED) which produced a T/C greater than the threshold value of 125 was reported.; type: functional; settings: read-out: MED
Summary of the method: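 P388 leukemia cells implanted intraperitoneally in mice. Drug given ip once daily for 9 days (QD1 × 9). T/C = median survival time of treated animals / median survival time of untreated controls × 100. Minimum effective dose is the lowest dose (mg/kg) giving T/C above the threshold of 125. Reported dose levels are those with the highest T/C.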

[2] = tested on: Mus musculus; assay: In vivo antitumor activity against P388 mouse leukemia expressed as T/C (median survival time of treated animals / median survival time of untreated controls x 100) at a dose of 3.12 mg/kg; type: functional
Summary of the method: (§1)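 P388 leukemia implanted ip in mice, with ip dosing on a QD1 × 9 schedule. Read-out is T/C = median survival of treated animals / median survival of untreated controls × 100. Activity requires duplicate tests giving T/C ≥120%.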

[3] = target: Tubulin beta chain (Bos taurus) (UniProt Q6B856); settings: at 25 µM
[4] = tested on: Mus musculus; assay: In vivo antitumor activity against P388 mouse leukemia expressed as T/C (median survival time of treated animals / median survival time of untreated controls x 100) at a dose of 12.5 mg/kg; type: functional; summary of the method: as §1
[5] = tested on: Mus musculus; assay: In vivo antitumor activity against P388 mouse leukemia expressed as T/C (median survival time of treated animals / median survival time of untreated controls x 100) at a dose of 0.18 mg/kg; type: functional; summary of the method: as §1
[6] = tested on: Mus musculus; assay: In vivo antitumor activity against P388 mouse leukemia expressed as T/C (median survival time of treated animals / median survival time of untreated controls x 100) at a dose of 0.5 mg/kg; type: functional; summary of the method: as §1
[7] = tested on: Mus musculus; assay: In vivo antitumor activity against P388 mouse leukemia expressed as T/C (median survival time of treated animals / median survival time of untreated controls x 100) at a dose of 0.32 mg/kg; type: functional; summary of the method: as §1
[8] = tested on: Mus musculus; assay: In vivo antitumor activity against P388 mouse leukemia expressed as T/C (median survival time of treated animals / median survival time of untreated controls x 100) at a dose of 0.94 mg/kg; type: functional; summary of the method: as §1

Tubulin beta chain (Bos taurus), sequence (Q6B856 whole entry): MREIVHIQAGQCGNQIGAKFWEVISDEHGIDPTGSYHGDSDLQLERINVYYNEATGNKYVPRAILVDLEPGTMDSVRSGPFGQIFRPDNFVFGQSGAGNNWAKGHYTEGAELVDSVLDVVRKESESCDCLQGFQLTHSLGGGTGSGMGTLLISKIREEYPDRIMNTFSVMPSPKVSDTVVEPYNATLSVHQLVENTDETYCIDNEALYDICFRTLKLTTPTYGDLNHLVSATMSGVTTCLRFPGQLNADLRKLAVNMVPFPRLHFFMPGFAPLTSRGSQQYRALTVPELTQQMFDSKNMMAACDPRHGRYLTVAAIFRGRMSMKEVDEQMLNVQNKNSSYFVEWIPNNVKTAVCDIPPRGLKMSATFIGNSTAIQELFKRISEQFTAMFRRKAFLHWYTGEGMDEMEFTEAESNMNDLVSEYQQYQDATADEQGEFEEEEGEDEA

Tubulin binding [3] [%]	Structure (SMILES)	minimal effective dose [1] [mg/kg]	also measured
	CCN(CC)c1ccc2c(cc1=O)[C@@H](NC(C)=O)CCc1cc(OC)c(OC)c(OC)c1-2	0.39	T/C [2]: 216
26	COc1cc2c(c(OC)c1O)-c1cccc(=O)cc1[C@@H](NC(C)=O)CC2		
	COc1cc2c(c(OC)c1OC)-c1ccc(SCc3ccccc3)c(=O)cc1[C@@H](NC(C)=O)CC2	3.12	T/C [4]: 214
	COc1cc2c(c(OC)c1OC)-c1ccc(SC)c(=O)cc1[C@@H](NC(C)=O)CC2 [THIOCOLCHICINE]	0.05	T/C [5]: 193
0	COc1c2c(cc3c1-c1cccc(=O)cc1[C@@H](NC(C)=O)CC3)OCO2		
	COc1cc2c(c(OC)c1OC)-c1ccc(OC)c(=O)cc1[C@@H](NC(C)=O)CC2 [COLCHICINE]	0.06	T/C [6]: 245
0	COc1cc2c(c(OC(C)=O)c1OC)-c1cccc(=O)cc1[C@@H](NC(C)=O)CC2		
	CNc1ccc2c(cc1=O)[C@@H](NC(C)=O)CCc1cc(OC)c(OC)c(OC)c1-2	0.04	T/C [7]: 166
0	COc1cc2c(c(O)c1OC)-c1cccc(=O)cc1[C@@H](NC(C)=O)CC2		
	COc1c2c(cc3c1-c1ccc(OC)c(=O)cc1[C@@H](NC(C)=O)CC3)OCO2	> 0.4	T/C [8]: 166
